# This is a sample that favours compounds with a hit; in the whole collection about 1.8% have one here.
# UHRF1 MBD2 ctr: UHRF1 methyl-DNA binding inhibition; inhibition, % at 4.4 µM; UHRF1 binding to methylated oligo, TR-FRET; hit rate 0.75% among 370,000; in the data active = inhibition above about 21%;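 note: UHRF1 SRA domain binding a hemimethylated CpG hairpin DNA probe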
# Target sequence (Q96T88 whole entry, looked up, the tested form may be a part): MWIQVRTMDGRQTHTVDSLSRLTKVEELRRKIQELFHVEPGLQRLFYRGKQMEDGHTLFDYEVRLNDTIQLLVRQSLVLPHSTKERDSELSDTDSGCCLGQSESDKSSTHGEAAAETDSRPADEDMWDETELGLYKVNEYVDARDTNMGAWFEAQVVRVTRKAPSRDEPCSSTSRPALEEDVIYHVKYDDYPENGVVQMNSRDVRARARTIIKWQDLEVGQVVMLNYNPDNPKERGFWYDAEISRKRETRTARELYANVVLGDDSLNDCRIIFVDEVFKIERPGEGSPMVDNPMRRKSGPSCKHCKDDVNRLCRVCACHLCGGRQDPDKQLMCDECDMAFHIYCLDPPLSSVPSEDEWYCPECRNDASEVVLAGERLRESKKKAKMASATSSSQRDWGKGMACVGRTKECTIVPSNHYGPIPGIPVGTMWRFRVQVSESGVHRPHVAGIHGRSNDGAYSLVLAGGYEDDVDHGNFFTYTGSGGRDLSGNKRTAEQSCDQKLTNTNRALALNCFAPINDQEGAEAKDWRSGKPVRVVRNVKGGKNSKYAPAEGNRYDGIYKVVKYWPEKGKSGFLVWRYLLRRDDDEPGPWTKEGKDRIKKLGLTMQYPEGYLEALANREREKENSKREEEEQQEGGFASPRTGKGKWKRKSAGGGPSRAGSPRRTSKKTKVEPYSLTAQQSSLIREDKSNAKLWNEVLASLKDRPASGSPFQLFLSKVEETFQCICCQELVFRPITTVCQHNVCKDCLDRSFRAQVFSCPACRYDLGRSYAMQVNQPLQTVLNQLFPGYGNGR
# MBD2 DNA inh: inhibitors of human MBD2 binding to methylated oligonucleotide; TR-FRET; inhibition, % at 4.4 µM; hit rate 0.31% among 370,000; AID 686964; in the data active = inhibition above about 13%
# TDP2 inh: TDP2 (human) inhibition, absorbance primary screen; O95551; recombinant TDP2, T5PNP hydrolysis, p-nitrophenol absorbance 415 nm; inhibition, % at 12.8 µM; hit rate 0.34% among 370,000;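 active = inhibition above the mean of all tested compounds plus 3 SD, set per campaign, cut at about 25% in these data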
#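 Evaluation: % inhibition relative to enzyme-containing and enzyme-free wells. Material: recombinant human TDP2. Benchmarks: enzyme-free and DMSO wells. Timing: enzyme reaction with compound for 2 h at 37 °C. Compound dosing: 12.8 µM only. Measured by: p-Nitrophenol epi absorbance. Reagent: T5PNP substrate at 5 mM, a TopII-DNA adduct mimic. Replication: single well per compound.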
# Casp6 inh: blocks human caspase-6 cleavage activity | P55212 | purified caspase-6, Z-VEID-R110 cleavage fluorescence | inhibition, % at 12.5 µM | hit rate 0.53% among 350,000 | AID 686996;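 active = mean inhibition across replicates at least about 35%, with every replicate also reaching that limit, limit read from the data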
# LEDGF integ inh: blocks HIV-1 LEDGF/p75-dependent DNA integration; inhibition, % at 3.7 µM; TR-FRET IN-LEDGF/p75 DNA integration, Eu/Cy5; hit rate 0.64% among 370,000;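 active = inhibition above the screen-wide mean plus 3 SD, cut at about 13% in these data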;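 note: signal is the Cy5 over europium emission ratio at 671 and 618 nm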
# NSD2 inh: blocks human histone methyltransferase NSD2. inhibition, % at 12.5 µM. O96028. hit rate 0.54% among 310,000. NSD2 peptide methylation, AlphaScreen, 120 min; in the data active = inhibition above about 50%
# UHRF1 DNA bind: inhibits human UHRF1 binding to methylated oligonucleotide, MBD2 counter-screen. AID 720530. TR-FRET. shares compounds with MBD2 DNA inh. hit rate 25% among 1,000. inhibition, % at 4.4 µM; in the data active = inhibition above about 21%;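 note: UHRF1 SRA domain binding a labeled hemimethylated CpG hairpin DNA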
# MBD2 confirm: confirmation of human MBD2-DBD methylated oligonucleotide binding inhibitors. shares compounds with MBD2 DNA inh. TR-FRET MBD2-DBD binding to methylated oligonucleotide. inhibition, % at 4.4 µM. hit rate 26% among 1,000. AID 720531
# CASP1 counter: blocks human caspase-1 in a selectivity counter-screen; purified caspase-1, Z-YVAD-R110 cleavage fluorescence; AID 743289; shares compounds with Casp6 inh; 100 tested, under 10 active; activity change, negative = inhibition, % at 35 µM;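 active = compounds lowering fluorescence whose fitted half-maximal concentration is no more than twice their top tested dose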
# TDP2 confirm: confirmation of human TDP2 inhibitors; inhibition, % at 12.8 µM; shares compounds with TDP2 inh; AID 743263; recombinant human TDP2, absorbance read-out; hit rate 22% among 1,100; in the data active = inhibition above about 25%
# IN multimer act: counter-screen for LEDGF/p75 integration inhibitors: HIV-1 integrase multimerization activators; shares compounds with LEDGF integ inh; TR-FRET HIV-1 integrase multimerization, biochemical; activation, % at 7.7 µM; hit rate 17% among 2,000; AID 1053131; in the data active = activation above about 8.9%
# TRFRET interf: optically interferes with TR-FRET readout in LEDGF counter-screen; shares compounds with LEDGF integ inh; TR-FRET optical interference counterscreen, HIV-1 IN multimerization; inhibition, % at 7.7 µM; 2,000 tested, under 10 active;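 active = inhibition above the mean over all tested compounds plus 3 SD, which no compound reached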
# IN-LEDGF confirm: confirmation of HIV-1 LEDGF/p75-dependent integration inhibitors. shares compounds with LEDGF integ inh. TR-FRET LEDGF/p75-dependent HIV-1 integration, biochemical. inhibition, % at 3.7 µM. hit rate 36% among 2,000. AID 1053136
# Numbers stand for hits; . = inactive; / = no result given. Cut-off read from the data, not from the text of the source, unless noted: active = inhibition above about 14%; inactive = the rest.
SMILES,UHRF1 MBD2 ctr,MBD2 DNA inh,TDP2 inh,Casp6 inh,LEDGF integ inh,NSD2 inh,UHRF1 DNA bind,MBD2 confirm,IN multimer act,TRFRET interf,IN-LEDGF confirm,others
CCOc1ccc(NC(=O)CN(C)C(=O)c2cc3c(s2)CCC3)cc1OCC,27,17,.,.,16,.,24,20,14,.,18,
CN1C2=N[C@@H](c3cccc(C(F)(F)F)c3)CC(=O)N2/C(=C\c2ccccc2)[C@H]1c1ccccc1,51,31,.,/,16,/,29,23,20,.,.,
CCc1ccc(N(C(=O)CNC(=O)c2ccco2)C(C(=O)NCC2CCCO2)c2ccccc2)cc1 (stereo not drawn),.,.,.,.,.,.,/,/,/,/,/,
COc1cc(C)c2c(c1C=O)Oc1c(c(C)c(O)c3c1C(O)OC3=O)OC2=O (stereo not drawn),65,31,.,78,90,/,24,.,.,.,92,CASP1 counter=.
Cc1[nH]n(-c2ccccc2)c(=O)c1C(c1cccc([N+](=O)[O-])c1O)c1c(C)[nH]n(-c2ccccc2)c1=O,24,21,84,.,26,.,.,.,.,.,.,TDP2 confirm=.
CC=Cc1ccc2n(c1=O)C[C@@H]1[C@@H](CO)[C@H](C(=O)NCc3ccccc3)N(S(C)(=O)=O)[C@H]21 (mixture of isomers),/,/,/,.,/,/,/,/,/,/,/,
O=C1CC(c2ccc(O)c(O)c2)Oc2c1ccc(O)c2O (stereo not drawn),64,35,.,75,93,/,27,.,57,.,91,
COc1ccccc1NC=C1C(=O)OC(C)(C)OC1=O,.,.,.,/,.,.,/,/,/,/,/,
O=C(NCc1ccccc1)[C@]1(Cc2ccccc2)N=C(c2ccc(OCCCO)cc2)O[C@@H]1c1ccccc1,/,/,/,.,/,/,/,/,/,/,/,
CC1(C)CCCN(C(=O)c2coc(=O)c(Br)c2)C1,62,18,.,/,22,114,101,65,16,.,65,
O=S(=O)(NCC1CCCO1)c1ccc(Br)cc1 (stereo not drawn),.,.,.,.,.,.,/,/,/,/,/,
COc1ccc(-c2cnc3c(c2)C(=O)N([C@@H](C)CO)C[C@H](C)[C@@H](CN(C)C(=O)Cc2ccncc2)O3)cc1,/,/,/,.,/,/,/,/,/,/,/,
CC(Sc1nccn1C)C(=O)NC1(C#N)CCCCC1 (stereo not drawn),.,.,.,.,.,.,/,/,/,/,/,
CC(C)C#Cc1ccc([C@H]2[C@H]3CN(C(=O)c4ccc5c(c4)OCO5)CCCCN3[C@H]2CO)cc1,/,/,/,.,/,/,/,/,/,/,/,
O=C(CCO)c1ccc(O)cc1,28,16,.,75,32,/,55,28,54,.,71,CASP1 counter=.
CC=Cc1ccc2n(c1=O)C[C@@H]1[C@@H](CO)[C@H](C(=O)N(C)C)N(CC3CCCCC3)[C@H]21 (mixture of isomers),/,/,/,.,/,/,/,/,/,/,/,
Cc1ccc(C)n1/N=C1/NC(=O)CS1,76,39,.,/,58,144,48,17,.,.,66,
C[C@@H](NC(=O)C[C@@H]1C=C[C@@H](NC(=O)CN2CCOCC2)[C@@H](CO)O1)c1ccccc1,/,/,/,.,/,/,/,/,/,/,/,

# High-throughput results as filed in PubChem.
